Assay results reported in ChEMBL document CHEMBL1137338, “Effects of substitution on 9-(3-bromo-4-fluorophenyl)-5,9-dihydro-3H,4H-2,6-dioxa-4- azacyclopenta[b]naphthalene-1,8-dione, a dihydropyridine ATP-sensitive potassium channel opener” (J Med Chem, 2006).

Target: Sulfonylurea receptor 2, Kir6.2 (Homo sapiens, UniProt O60706+Q14654)
Assay: Ability to open human urinary bladder Kir6.2 channel containing SUR2B in Ltk cells by FLIPR assay
Assay type: functional, cell-based
Summary of the method: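 Ltk- cells stably transfected with the Kir6.2/SUR2B exon 17- splice variant. Membrane potential was followed with DiBAC dye in a 96-well cell-based kinetic fluorescence (FLIPR) assay. The highest concentration tested was 10 µM. Each compound's maximal fluorescence response was expressed as % of the response to the reference opener.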

Chain of Sulfonylurea receptor 2, Kir6.2 (Q14654 whole entry): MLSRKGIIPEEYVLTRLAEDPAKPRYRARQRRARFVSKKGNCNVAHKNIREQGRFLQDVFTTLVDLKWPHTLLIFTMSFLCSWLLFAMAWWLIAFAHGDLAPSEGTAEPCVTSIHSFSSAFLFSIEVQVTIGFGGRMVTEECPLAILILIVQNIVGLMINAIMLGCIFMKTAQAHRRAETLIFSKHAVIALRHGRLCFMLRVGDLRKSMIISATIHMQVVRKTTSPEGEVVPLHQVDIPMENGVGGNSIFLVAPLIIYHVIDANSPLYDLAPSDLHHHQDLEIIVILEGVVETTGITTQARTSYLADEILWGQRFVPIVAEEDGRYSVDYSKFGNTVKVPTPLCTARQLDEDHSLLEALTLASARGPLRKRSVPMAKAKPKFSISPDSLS
Chain of Sulfonylurea receptor 2, Kir6.2 (O60706 whole entry): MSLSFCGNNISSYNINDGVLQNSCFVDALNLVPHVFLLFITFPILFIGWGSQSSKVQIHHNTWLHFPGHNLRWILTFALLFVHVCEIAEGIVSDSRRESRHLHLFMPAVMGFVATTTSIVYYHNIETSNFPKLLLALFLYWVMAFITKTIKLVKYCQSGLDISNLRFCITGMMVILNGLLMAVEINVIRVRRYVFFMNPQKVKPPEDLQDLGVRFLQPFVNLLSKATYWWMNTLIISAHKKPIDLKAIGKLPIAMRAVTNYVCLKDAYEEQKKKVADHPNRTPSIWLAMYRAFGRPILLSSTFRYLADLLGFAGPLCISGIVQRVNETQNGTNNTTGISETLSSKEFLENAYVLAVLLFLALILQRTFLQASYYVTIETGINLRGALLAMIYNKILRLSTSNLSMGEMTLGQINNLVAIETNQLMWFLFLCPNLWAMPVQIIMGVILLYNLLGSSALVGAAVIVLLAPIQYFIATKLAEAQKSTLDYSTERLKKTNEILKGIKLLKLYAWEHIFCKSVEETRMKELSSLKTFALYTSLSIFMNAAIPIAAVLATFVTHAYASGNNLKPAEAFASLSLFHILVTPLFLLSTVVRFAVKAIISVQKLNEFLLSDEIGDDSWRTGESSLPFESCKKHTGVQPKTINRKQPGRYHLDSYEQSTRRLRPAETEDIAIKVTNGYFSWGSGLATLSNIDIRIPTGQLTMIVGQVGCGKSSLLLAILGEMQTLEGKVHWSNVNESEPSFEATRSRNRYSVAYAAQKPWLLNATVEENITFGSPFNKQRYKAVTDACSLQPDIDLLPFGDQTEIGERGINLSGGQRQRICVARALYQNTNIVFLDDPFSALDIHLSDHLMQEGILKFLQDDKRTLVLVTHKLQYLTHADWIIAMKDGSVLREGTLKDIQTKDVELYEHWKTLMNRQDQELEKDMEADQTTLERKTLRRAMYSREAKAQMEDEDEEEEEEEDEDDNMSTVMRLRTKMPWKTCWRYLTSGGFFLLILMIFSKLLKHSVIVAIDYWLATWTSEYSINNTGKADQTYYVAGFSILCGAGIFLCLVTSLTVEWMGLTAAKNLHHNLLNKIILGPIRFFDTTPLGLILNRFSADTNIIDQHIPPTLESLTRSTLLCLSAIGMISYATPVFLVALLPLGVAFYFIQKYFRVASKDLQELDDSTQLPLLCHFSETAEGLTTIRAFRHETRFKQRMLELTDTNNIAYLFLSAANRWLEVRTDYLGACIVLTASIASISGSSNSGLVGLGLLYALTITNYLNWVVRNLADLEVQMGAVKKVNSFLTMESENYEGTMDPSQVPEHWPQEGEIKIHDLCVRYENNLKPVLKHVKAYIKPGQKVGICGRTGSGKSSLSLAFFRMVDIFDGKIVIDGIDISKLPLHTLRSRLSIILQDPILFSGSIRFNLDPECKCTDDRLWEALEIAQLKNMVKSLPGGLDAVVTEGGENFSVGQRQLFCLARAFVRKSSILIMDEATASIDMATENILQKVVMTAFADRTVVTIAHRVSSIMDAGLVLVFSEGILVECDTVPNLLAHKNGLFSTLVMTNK

Row | Structure (SMILES) | EC50
1 | CCCCC[C@@H]1OC(O)=C2C1=NC1=C(C(=O)COC1)[C@H]2c1ccc(F)c(Br)c1 (relative stereo) | > 10000 nM
2 | CCCCC[C@H]1OC(O)=C2C1=NC1=C(C(=O)COC1)[C@H]2c1ccc(F)c(Br)c1 (relative stereo) | > 10000 nM
3 | CC[C@H]1OCC(O)=C2C1=NC1=C(C(=O)COC1)[C@H]2c1ccc(Cl)c(Cl)c1 (stereo in doubt; 74a) | 468 nM
4 | CC[C@H]1OCC(O)=C2C1=NC1=C(C(=O)COC1)[C@H]2c1ccc(Br)c(Br)c1 (stereo in doubt; 77b) | 427 nM
5 | CC(C)[C@H]1OC(O)=C2C1=NC1=C(C(=O)COC1)[C@H]2c1ccc(F)c(Br)c1 (relative stereo) | > 10000 nM
6 | CC[C@H]1OCC(O)=C2C1=NC1=C(C(=O)COC1)[C@H]2c1ccc(F)c(Br)c1 (stereo in doubt; 71b) | > 10000 nM
7 | C[C@@H]1OCC2=C(C1=O)[C@@H](c1ccc(F)c(Br)c1)C1=C(O)OCC1=N2 (racemic) | 501 nM
8 | CC[C@H]1OCC(O)=C2C1=NC1=C(C(=O)COC1)[C@H]2c1ccc(F)c(I)c1 (stereo in doubt; 73a) | 1290 nM
9 | CC[C@H]1OCC(O)=C2C1=NC1=C(C(=O)COC1)[C@H]2c1ccc(Cl)c(Br)c1 (stereo in doubt; 75a) | 759 nM
10 | C[C@H]1OC(O)=C2C1=NC1=C(C(=O)COC1)[C@H]2c1ccc(F)c(Br)c1 (racemic) | 1000 nM
11 | CC[C@H]1OCC(O)=C2C1=NC1=C(C(=O)COC1)[C@H]2c1ccc(F)c(Cl)c1 (racemic) | 457 nM
12 | CCC[C@H]1OC(O)=C2C1=NC1=C(C(=O)COC1)[C@H]2c1ccc(C)c(Br)c1 (racemic) | 398 nM
13 | CC[C@H]1OCC(O)=C2C1=NC1=C(C(=O)COC1)[C@H]2c1ccc(Cl)c(Br)c1 (racemic) | 1620 nM
14 | CCC[C@H]1OC(O)=C2C1=NC1=C(C(=O)COC1)[C@H]2c1ccc(F)c(Br)c1 (stereo in doubt; 23a) | 3240 nM
15 | CC[C@H]1OC(O)=C2C1=NC1=C(C(=O)COC1(C)C)[C@H]2c1ccc(F)c(Br)c1 (stereo in doubt; 38b) | > 10000 nM
16 | CC[C@H]1OCC(O)=C2C1=NC1=C(C(=O)COC1)[C@H]2c1ccc(C)c(Br)c1 (stereo in doubt; 78a) | 724 nM
17 | CCC[C@H]1OC(O)=C2C1=NC1=C(C(=O)COC1)[C@H]2c1ccc(Cl)c(Cl)c1 (stereo in doubt; 42a) | 1320 nM
18 | CCC[C@H]1OC(O)=C2C1=NC1=C(C(=O)COC1)[C@H]2c1ccc(Br)c(Cl)c1 (stereo in doubt; 44b) | 437 nM
19 | CCC[C@H]1OC(O)=C2C1=NC1=C(C(=O)COC1)[C@H]2c1ccc(C)c(Br)c1 (stereo in doubt; 46a) | 3470 nM
20 | C[C@@H]1OCC2=C(C1=O)[C@H](c1ccc(F)c(Br)c1)C1=C(O)OCC1=N2 (stereo in doubt; 8b) | 295 nM
21 | CCC[C@H]1OC(O)=C2C1=NC1=C(C(=O)COC1)[C@H]2c1ccc(Br)c(Cl)c1 (racemic) | 427 nM
22 | CC[C@H]1OCC(O)=C2C1=NC1=C(C(=O)COC1)[C@H]2c1ccc(F)c(Cl)c1 (stereo in doubt; 72b) | > 10000 nM

Row | Structure (SMILES) | EC50
23 | CC[C@H]1OCC(O)=C2C1=NC1=C(C(=O)COC1)[C@H]2c1ccc(Cl)c(Br)c1 (stereo in doubt; 75b) | 5500 nM
24 | CCC[C@H]1OC(O)=C2C1=NC1=C(C(=O)COC1)[C@H]2c1ccc(Br)c(Br)c1 (racemic) | 331 nM
25 | CC1(C)OCC2=C(C1=O)C(c1ccc(F)c(Br)c1)C1=C(O)OCC1=N2 (stereo in doubt; 9b) | 2820 nM
26 | CC[C@H]1OC(O)=C2C1=NC1=C(C(=O)C(C)(C)OC1)[C@H]2c1ccc(F)c(Br)c1 (stereo in doubt; 36b) | 550 nM
27 | CCCC[C@H]1OC(O)=C2C1=NC1=C(C(=O)COC1)[C@H]2c1ccc(F)c(Br)c1 (racemic) | 2190 nM
28 | CC[C@@H]1OCC2=C(C1=O)[C@@H](c1ccc(F)c(Br)c1)C1=C(O)OCC1=N2 (racemic) | > 10000 nM
29 | CC(C)C[C@H]1OC(O)=C2C1=NC1=C(C(=O)COC1)[C@H]2c1ccc(F)c(Br)c1 (racemic) | > 10000 nM
30 | CCC[C@H]1OC(O)=C2C1=NC1=C(C(=O)COC1)[C@H]2c1ccc(Cl)c(Cl)c1 (stereo in doubt; 42b) | 2000 nM
31 | CCC[C@H]1OC(O)=C2C1=NC1=C(C(=O)COC1)[C@H]2c1ccc(Br)c(Br)c1 (stereo in doubt; 45a) | 1150 nM
32 | CC[C@H]1OCC(O)=C2C1=NC1=C(C(=O)COC1)[C@H]2c1ccc(F)c(I)c1 (racemic) | 12000 nM
33 | CCC[C@H]1OC(O)=C2C1=NC1=C(C(=O)COC1)[C@H]2c1ccc(F)c(I)c1 (stereo in doubt; 41a) | 1950 nM
34 | CC[C@H]1OCC(O)=C2C1=NC1=C(C(=O)COC1)[C@H]2c1ccc(C)c(Br)c1 (racemic) | 1580 nM
35 | CCC[C@H]1OC(O)=C2C1=NC1=C(C(=O)COC1)[C@H]2c1ccc(Cl)c(Cl)c1 (racemic) | 603 nM
36 | CC[C@H]1OCC(O)=C2C1=NC1=C(C(=O)COC1)[C@H]2c1ccc(F)c(I)c1 (stereo in doubt; 73b) | 2950 nM
37 | CC[C@H]1OCC(O)=C2C1=NC1=C(C(=O)COC1)[C@H]2c1ccc(Br)c(Br)c1 (stereo in doubt; 77a) | 309 nM
38 | CCC[C@H]1OC(O)=C2C1=NC1=C(C(=O)COC1)[C@H]2c1ccc(Cl)c(Br)c1 (stereo in doubt; 43a) | 813 nM
39 | CCC[C@H]1OC(O)=C2C1=NC1=C(C(=O)COC1)[C@H]2c1ccc(Br)c(Cl)c1 (stereo in doubt; 44a) | 1050 nM
40 | CC[C@H]1OCC(O)=C2C1=NC1=C(C(=O)COC1)[C@H]2c1ccc(Br)c(Cl)c1 (stereo in doubt; 76a) | 1620 nM
41 | C[C@@H]1OCC2=C(C1=O)[C@@H](c1ccc(F)c(Br)c1)C1=C(O)OCC1=N2 (stereo in doubt; 7b) | 513 nM
42 | CCCC[C@H]1OC(O)=C2C1=NC1=C(C(=O)COC1)[C@H]2c1ccc(F)c(Br)c1 (stereo in doubt; 29a) | 5130 nM
43 | COC[C@H]1OC(O)=C2C1=NC1=C(C(=O)COC1)[C@H]2c1ccc(F)c(Br)c1 (stereo in doubt; 25a) | 479 nM
44 | CC(C)C[C@H]1OC(O)=C2C1=NC1=C(C(=O)COC1)[C@H]2c1ccc(F)c(Br)c1 (stereo in doubt; 31a) | 2510 nM

Stronger by EC50, values ahead:

Row | EC50 | Structure (SMILES)
45 | 51.3 nM | C[C@@H]1OC(O)=C2C1=NC1=C(C(=O)COC1)[C@H]2c1ccc(F)c(Br)c1 (stereo in doubt; 17b)
46 | 3.72 nM | CCC[C@@H]1OC(O)=C2C1=NC1=C(C(=O)COC1)[C@H]2c1ccc(F)c(Br)c1 (stereo in doubt; 22b)
47 | 126 nM | CCC[C@H]1OC(O)=C2C1=NC1=C(C(=O)COC1)[C@H]2c1ccc(Br)c(Br)c1 (stereo in doubt; 45b)
48 | 174 nM | C[C@@H]1OCC2=C(C1=O)[C@@H](c1ccc(F)c(Br)c1)C1=C(O)OCC1=N2 (stereo in doubt; 7a)
49 | 166 nM | CC[C@@H]1OCC(O)=C2C1=NC1=C(C(=O)COC1)[C@H]2c1ccc(F)c(Br)c1 (stereo in doubt; 70a)
50 | 72.4 nM | C[C@@H]1OCC2=C(C1=O)[C@H](c1ccc(F)c(Br)c1)C1=C(O)OCC1=N2 (stereo in doubt; 8a)
51 | 5.13 nM | CCC[C@@H]1OC(O)=C2C1=NC1=C(C(=O)COC1)[C@H]2c1ccc(F)c(Br)c1 (racemic)
52 | 20 nM | CC[C@@H]1OCC(O)=C2C1=NC1=C(C(=O)COC1)[C@H]2c1ccc(F)c(Br)c1 (stereo in doubt; 70b)
53 | 64.6 nM | C[C@H]1OC(O)=C2C1=NC1=C(C(=O)COC1)[C@H]2c1ccc(F)c(Br)c1 (stereo in doubt; 18a)
54 | 151 nM | CCC[C@H]1OC(O)=C2C1=NC1=C(C(=O)COC1)[C@H]2c1ccc(Cl)c(Br)c1 (stereo in doubt; 43b)
55 | 35.5 nM | CC[C@@H]1OC(O)=C2C1=NC1=C(C(=O)COC1)[C@H]2c1ccc(F)c(Br)c1 (racemic)
56 | 22.9 nM | COC[C@H]1OC(O)=C2C1=NC1=C(C(=O)COC1)[C@H]2c1ccc(F)c(Br)c1 (racemic)
57 | 145 nM | CC[C@@H]1OC(O)=C2C1=NC1=C(C(=O)COC1)[C@H]2c1ccc(F)c(Br)c1 (stereo in doubt; 20b)
58 | 282 nM | CC[C@H]1OC(O)=C2C1=NC1=C(C(=O)C(C)(C)OC1)[C@H]2c1ccc(F)c(Br)c1 (racemic)
59 | 5.5 nM | C[C@@H]1OC(O)=C2C1=NC1=C(C(=O)COC1)[C@H]2c1ccc(F)c(Br)c1 (racemic)
60 | 1 nM | CCC[C@@H]1OC(O)=C2C1=NC1=C(C(=O)COC1)[C@H]2c1ccc(F)c(Br)c1 (stereo in doubt; 22a)
61 | 75.9 nM | CCC[C@H]1OC(O)=C2C1=NC1=C(C(=O)COC1)[C@H]2c1ccc(F)c(I)c1 (racemic)
62 | 24 nM | CC1(C)OCC2=C(C1=O)C(c1ccc(F)c(Br)c1)C1=C(O)OCC1=N2 (stereo in doubt; 9)
63 | 135 nM | CC[C@H]1OCC(O)=C2C1=NC1=C(C(=O)COC1)[C@H]2c1ccc(Br)c(Br)c1 (racemic)
64 | 45.7 nM | O=C1COCC2=C1C(c1ccc(F)c(Br)c1)C1=C(O)OCC1=N2 (stereo in doubt; 6)
65 | 186 nM | CC[C@H]1OCC(O)=C2C1=NC1=C(C(=O)COC1)[C@H]2c1ccc(F)c(Br)c1 (racemic)
66 | 22.9 nM | COC[C@H]1OC(O)=C2C1=NC1=C(C(=O)COC1)[C@H]2c1ccc(F)c(Br)c1 (stereo in doubt; 25b)
67 | 105 nM | CC[C@H]1OCC(O)=C2C1=NC1=C(C(=O)COC1)[C@H]2c1ccc(Cl)c(Cl)c1 (racemic)
68 | 67.6 nM | CCC[C@H]1OC(O)=C2C1=NC1=C(C(=O)COC1)[C@H]2c1ccc(F)c(Cl)c1 (racemic)
69 | 174 nM | CCC[C@H]1OC(O)=C2C1=NC1=C(C(=O)COC1)[C@H]2c1ccc(Cl)c(Br)c1 (racemic)
70 | 3.89 nM | CC[C@@H]1OC(O)=C2C1=NC1=C(C(=O)COC1)[C@H]2c1ccc(F)c(Br)c1 (stereo in doubt; 20a)
71 | 257 nM | C[C@H]1OC(O)=C2C1=NC1=C(C(=O)COC1)[C@H]2c1ccc(F)c(Br)c1 (stereo in doubt; 18b)
72 | 14.1 nM | CC[C@@H]1OCC(O)=C2C1=NC1=C(C(=O)COC1)[C@H]2c1ccc(F)c(Br)c1 (racemic)
